Hits are enriched below; roughly 2.6% of the tested compounds scored in any of these assays.
rCAG binder = molecules binding r(CAG) RNA repeats | 370,000 compounds, 1.3% hits | inhibition, % at 3 µM | r(CAG) RNA repeat, TO-PRO-1 dye displacement fluorescence;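 active means inhibition above the plate cutoff, the mean of all test compounds on that plate plus 3 SD, cut at about 35% in these data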;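 further: 0% = DMSO alone and 100% = 100 µM mitoxantrone as full dye displacement; higher means more dye released from RNA so lower well fluorescence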
LMPTP block = blocks human LMPTP phosphatase; inhibition, % at 20 µM; AID 651560; 360,000 compounds, 0.22% hits; P24666; recombinant LMPTP-A, OMFP fluorogenic substrate, fluorescence intensity;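 active means compounds that cut the enzyme signal by at least half of the control window in the single-dose screen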;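 further: plate controls were DMSO wells with enzyme plus substrate for no effect and substrate without enzyme for full effect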
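Test system: LMPTP-A phosphatase enzyme. Amount: LMPTP-A at 0.625 nM final in the reaction. Reagent: OMFP substrate, 400 µM final. Times: 50 min at room temperature. Signal: endpoint fluorescence intensity from OMFP dephosphorylation. Read-out basis: % inhibition. Benchmarks: no-enzyme and uninhibited controls.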
NadD block = NadD (S. aureus) enzyme inhibition | purified NadD enzyme, colorimetric absorbance read-out | 360,000 compounds, 0.78% hits | AID 602399 | inhibition, % at 20 µM; in the data active means inhibition above about 26%
Scp1 inh = Scp-1 (human) phosphatase inhibition | Q9GZU7 | Recombinant Scp1, phosphopeptide, malachite green phosphate absorbance | inhibition, % at 20 µM | 340,000 compounds, 0.88% hits;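 active means inhibition above about 50% at 20 µM, limit read from the data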;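 further: plate controls were DMSO wells with enzyme for no effect and wells lacking enzyme for full effect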
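assay system = SCP-1 phosphatase catalytic domain, residues 76-261 | buffer or medium = 50 mM Tris acetate pH 5.5, 0.005% Tween-20, 10 mM MgCl2 | incubation = enzyme reaction 45 min at room temperature, colour 5 min, stabilisation 30 min | signal = Phosphate-binding colour reagent, absorbance read at 630 nm | measure = % inhibition at 20 µM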
STEP block = STEP (human) phosphatase inhibition. inhibition, % at 20 µM. recombinant STEP, OMFP fluorogenic substrate, fluorescence. 360,000 compounds, 0.25% hits. AID 588621;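 active means inhibition at 20 µM, scaled per plate between control wells, above about 37%, limit read from the data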;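 further: 0% = DMSO with enzyme and substrate and 100% = substrate only without enzyme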
Target sequence (P54829 whole entry, looked up): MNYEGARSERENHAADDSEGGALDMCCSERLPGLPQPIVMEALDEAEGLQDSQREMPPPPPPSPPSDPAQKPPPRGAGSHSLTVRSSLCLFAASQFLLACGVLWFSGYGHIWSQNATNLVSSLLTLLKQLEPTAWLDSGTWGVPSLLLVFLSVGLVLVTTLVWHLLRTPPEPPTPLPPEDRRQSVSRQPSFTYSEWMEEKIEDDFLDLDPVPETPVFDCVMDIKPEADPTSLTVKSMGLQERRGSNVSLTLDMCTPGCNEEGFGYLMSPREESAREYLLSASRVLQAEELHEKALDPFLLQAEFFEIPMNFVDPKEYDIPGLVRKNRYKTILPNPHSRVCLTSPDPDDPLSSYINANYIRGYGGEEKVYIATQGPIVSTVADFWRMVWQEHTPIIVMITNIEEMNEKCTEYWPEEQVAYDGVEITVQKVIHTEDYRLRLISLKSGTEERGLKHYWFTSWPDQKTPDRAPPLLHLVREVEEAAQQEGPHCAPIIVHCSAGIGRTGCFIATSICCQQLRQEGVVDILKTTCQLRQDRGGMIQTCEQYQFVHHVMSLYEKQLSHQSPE
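Assay system: isolated STEP enzyme. Buffer or medium: pH 6.0 Bis-Tris with DTT and Tween 20. Also added: fluorogenic phosphatase substrate OMFP at 25 µM final. Dosing: 20 µM, 1% DMSO. Timing: 20 min reaction, room temperature, in the dark. Measured by: fluorescence intensity, excitation 480 nm, emission 540 nm. Evaluation: normalized % inhibition.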
rCAG binder conf = r(CAG) RNA repeat binding, confirmation | 4,300 compounds, 70% hits | TO-PRO-1 dye displacement fluorescence | shares compounds with rCAG binder | inhibition, % at 3 µM | AID 652065;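 active means inhibition above a per-plate cutoff, the mean inhibition of sample wells plus 3 SD, cut at about 35% in these data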;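 further: loss of TO-PRO-1 fluorescence as compound displaces dye from 1x1 AA loop RNA; 0% = DMSO only wells and 100% = 100 µM mitoxantrone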
dCAG dye counter = counter-screen for rCAG RNA binders: DNA CAG dye complex inhibitors. shares compounds with rCAG binder. d(CAG) DNA oligo TO-PRO-1 dye displacement, fluorescence. inhibition, % at 3 µM. 4,300 compounds, 94% hits. AID 652068;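 active means inhibition above its plate's cutoff, the mean test-well inhibition plus 3 SD, cut at about 4.8% in these data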;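 further: 0% = DNA dye mix with DMSO and 100% = 100 µM mitoxantrone; hits displace the dye from DNA and so lower well fluorescence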
Numbers without * were called inactive; . = not tested or not shown.

SMILES	rCAG binder	LMPTP block	NadD block	Scp1 inh	STEP block	rCAG binder conf	dCAG dye counter
O=C(NC1CCCCN(Cc2cccc(Cl)c2)C1=O)c1ccc(F)cc1 (centres undefined)	-1	.	.	.	.	.	.
O=C(CSc1nc2ccccc2n1Cc1ccccc1Cl)N/N=C\c1cccc(Oc2ccccc2)c1	12	.	.	.	.	.	.
CCOC(=O)c1c(/N=C/c2cc([N+](=O)[O-])ccc2O)sc(C)c1C	65*	-3	0	-4	-5	9	7.2*
O=C(O)c1cc(N/N=C2/CC(c3ccccc3)Oc3ccccc32)ccc1Cl (centres undefined)	46*	1	4	6	0	62*	22*
O=C(COC(=O)c1ccc(Br)o1)Nc1ncc([N+](=O)[O-])s1	34	3	4	18	1	.	.
C=CC[C@]1(O)C(=O)N(c2ccccc2)c2ccccc21	0	.	.	.	.	.	.
Cc1ccc(S(=O)(=O)C(C#N)c2nc3ccccc3nc2OCCO)cc1 (centres undefined)	62*	-1	2	1	-4	52*	15*
O=C(Nc1ccc(S(=O)(=O)N2CCOCC2)cc1)c1ccc([N+](=O)[O-])cc1Cl	3	1	5	-11	0	.	.
CCc1nnc(NS(=O)(=O)c2ccc(NC(=S)NC(=O)c3ccc(OC)c(OC)c3)cc2)s1	68*	-1	8	-7	2	68*	32*
Cc1ccc([N+](=O)[O-])cc1N(CC(=O)Nc1ccc(S(=O)(=O)Nc2cccc(C(F)(F)F)c2)cc1)S(C)(=O)=O	58*	3	29	-21	-6	56*	18*
COC(=O)[C@H](CC(C)C)NC(=O)NCCCc1ccccc1	48*	-2	-2	-5	0	1	-2
O=C(NCCc1ccccc1)OCc1cn(Cc2ccc(F)cc2)nn1	2	.	.	.	.	.	.
O=[N+]([O-])c1ccc(Cl)c(S(=O)(=O)Nc2cccc(-c3ccc(N4CCOCC4)nn3)c2)c1	38*	1	15	0	6	32	9.9*
Cc1nc(Nc2nc(-c3ccccc3)cc(=O)[nH]2)nc2ccccc12	37*	2	14	9	3	19	6.5*
O=C1/C(=C/c2cccc(F)c2)SC(=S)N1NS(=O)(=O)c1ccccc1	62*	-1	-1	9	3	65*	17*
Cc1cc(C)cc(OCC(=O)N/N=C/c2ccco2)c1	-2	0	-5	-10	-2	.	.
COc1ccc(-n2c(SCC(=O)O)nc3sc4c(c3c2=O)CCCC4)cc1	15	0	-4	-3	2	.	.
CC(C)(C)c1ccc(C(=O)Nc2ccc(S(N)(=O)=O)cc2)cc1	6	1	-12	-2	-2	.	.
Cc1ccc(OCC(=O)N/N=C\c2ccc(-c3cccc(C(=O)O)c3)o2)c(C)c1	46*	-1	6	48	2	42*	11*
COC12CC(=O)C(C(C)=O)=C(O)C1(C)c1c(O)c(C)c(O)c(C(C)=O)c1O2 (centres undefined)	55*	-1	-2	.	-7	67*	30*
O=S(=O)(c1cc(O)ccc1O)c1cccc2c(S(=O)(=O)c3cc(O)ccc3O)cccc12	43*	75*	26	69*	84*	36*	24*
COc1ccc(/C=C2\SC(=Nc3ccccc3Cl)NC2=O)c(OC)c1	39*	2	18	.	-2	46*	13*
O=C1c2ccccc2-c2onc3c(N4CCN(CCO)CC4)cc(N4CCN(C(=O)c5ccco5)CC4)c1c23	7	12	24	6	5	.	.
Cc1cccc(S(=O)(=O)c2c(N)n(/N=C/c3ccccc3)c3nc4ccccc4nc23)c1	7	3	1	3	1	.	.
Cc1cc(/C=C2\C(=N)N3N=C(S(C)(=O)=O)SC3=NC2=O)c(C)n1Cc1ccccc1	66*	1	28	20	2	89*	62*
SMILES	rCAG binder	LMPTP block	NadD block	Scp1 inh	STEP block	rCAG binder conf	dCAG dye counter
CC(C)c1nn2c(N)c(/C=C3\C=Nc4ccccc43)c(=O)nc2s1	40*	2	6	-1	-5	41*	10*
CC1CCc2nc3ccc(S(=O)(=O)N4CCC(C(=O)NCc5ccccc5Cl)CC4)cc3c(C(=O)O)c2C1 (centres undefined)	47*	0	14	19	2	54*	21*
CCn1c(SCC(=O)Nc2cc(C)on2)nc2sc(C)c(C)c2c1=O	3	.	.	.	.	.	.
Cc1ccc(-c2nn(-c3ccccc3)cc2C=C2SC(=S)N(CCS(=O)(=O)O)C2=O)cc1	87*	82*	30*	.	5	94*	77*
O=S1(=O)c2c(NCc3ccco3)cccc2Oc2ccccc2CN1Cc1cn(Cc2ccc(Cl)cc2)nn1	15	.	.	.	.	.	.
CCCC1CCC2(CCC(=O)N2CCOC)CC1 (centres undefined)	2	.	.	.	.	.	.
Cc1cc(O)c(-c2cc(C(=O)Nc3ccc(S(=O)(=O)N4CCOCC4)cc3)[nH]n2)cc1C	41*	1	5	-13	-3	29	15*
Cc1ccc(Cn2nnc3c2-c2cc(F)ccc2S(=O)(=O)N(C(C)(C)C)C3)cc1	3	.	.	.	.	.	.
CN=c1scc(-c2cccs2)n1/N=C/c1ccc(O)c(O)c1O	61*	15	20	11	2	54*	25*
COc1ccc(-c2cc(C(F)F)n3ncc(C(=O)Nc4c(C)n(C)n(-c5ccccc5)c4=O)c3n2)cc1	-3	2	12	-1	-1	.	.
CCOC(=O)C1=C(O)/C(=C/c2ccc(-c3ccccc3C(=O)O)o2)SC1=Nc1ccc(OC)cc1	38*	7	20	-5	6	80*	38*
NNC(=O)c1[nH]c2ccc([N+](=O)[O-])cc2c1-c1ccccc1	20	0	4	-2	3	.	.
CCOC(=O)c1sc(-n2[nH]c(C)cc2=O)nc1C	78*	-1	7	9	-1	47*	13*
COc1ccc(C(=O)OCCN2CCN(C3CN(Cc4cn(Cc5ccccc5C(F)(F)F)nn4)S(=O)(=O)C3)CC2)cc1OC (centres undefined)	0	.	.	.	.	.	.
O=C(Nc1cccc(C(F)(F)F)c1)OC1CCC12CCC(c1ccccc1)CC2 (centres undefined)	5	.	.	.	.	.	.
CC(=O)OCC(=O)N1N=C(c2ccc3ccccc3c2)CC1c1ccccc1 (centres undefined)	0	1	-3	-8	4	.	.

Source: PubChem BioAssay (several laboratories)
